In ChEMBL document CHEMBL5260822, “Structure-based design and synthesis of 2,4-diaminopyrimidines as EGFR L858R/T790M selective inhibitors for NSCLC” (Eur J Med Chem, 2017):
Calls of active or inactive are those of the source. No cut-off for these calls is given here.

Columns and labels:
[1] = Half life in Sprague-Dawley rat at 10 mg/kg, po and measured after 24 hrs by LC-MS/MS analysis; format: ADME, organism-based; details: in vivo
In short: (§1)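 Male Sprague–Dawley rats (190–220 g) dosed by oral gavage at 10 mg/kg in 5% DMSO / 95% HP-β-CD aqueous solution (20%); iv reference arm at 1 mg/kg. Blood sampled at 0.25, 0.5, 1, 2, 4, 6, 8 and 24 h, centrifuged (8000 × g, 6 min), and plasma quantified by LC–MS/MS.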

[2] = Toxicity in BALB/c nude mouse xenografted with human NCI-H1975 cells harboring EGFR L858R/T790M mutant assessed as morphological changes in kidney at 15 to 30 mg/kg, po for 18 days by hematoxylin and eosin staining based microscopic analysis; format: organism-based; details: in vivo, 432 h, dose 15-30 mg/kg, time 18 day
In short: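 H1975 subcutaneous xenografts were grown in female BALB/cA nu/nu mice (n = 6 per group), dosed at 15 or 30 mg/kg/day for 18 days or with vehicle. At the end the mice were sacrificed. Heart, kidney and liver were harvested, processed and stained with hematoxylin and eosin for routine histological examination.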

NCI-H1975 [3] = test: Antiproliferative activity against human NCI-H1975 cells harboring EGFR L858R/T790M double mutant assessed as inhibition of cell proliferation incubated for 72 hrs by sulforhodamine B colorimetric assay; format: functional, cell-based; details: NCI-H1975, 72 h
NCI-H1975 [4] = test: Inhibition of Erk signalling in EGF-stimulated human NCI-H1975 cells harboring EGFR L858R/T790M double mutant assessed as decrease in p-ERK level at 0.1 to 100 nM and measured after 2 hrs by Western blot analysis; format: cell-based; details: dose 0.1-100 nM
In short: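 Cells treated with compound for 2 h, then stimulated with EGF for 15 min and lysed. Lysates cleared at 12,000 × g (10 min, 4 °C), protein measured by Bradford assay, and equal amounts run on 8% SDS-PAGE and blotted to nitrocellulose. Probed for p-EGFR (Y1068), EGFR, p-ERK (T202/Y204), ERK, with tubulin or GAPDH as loading controls.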

[5] = Oral bioavailability in Sprague-Dawley rat at 10 mg/kg and measured after 24 hrs by LC-MS/MS analysis; format: ADME, organism-based; details: in vivo; in short: as §1
[6] = Toxicity in BALB/c nude mouse xenografted with human NCI-H1975 cells harboring EGFR L858R/T790M mutant assessed as mortality at 15 to 30 mg/kg, po for 18 days; format: organism-based; details: in vivo, 432 h, dose 15-30 mg/kg, time 18 day
In short: (§2)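 Female BALB/cA nu/nu mice were given 1 × 10^6 H1975 cells in 0.1 mL PBS subcutaneously in the right flank. At an average tumour volume of 100 mm3 (about 18 days post-implantation) they were randomised, n = 6 per group. Groups received 15 or 30 mg/kg/day for 18 consecutive days or vehicle. Mice were kept at constant room temperature, 12/12-h light/dark, with standard diet and water ad lib.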

NCI-H1975 [7] = test: Inhibition of Akt signalling in EGF-stimulated human NCI-H1975 cells harboring EGFR L858R/T790M double mutant assessed as […] at 0.1 to 100 nM and measured after 2 hrs by Western blot analysis; format: cell-based; details: dose 0.1-100 nM
[8] = tested on: Epidermal growth factor receptor (Homo sapiens), P00533 [L858R,T790M]; test: In vivo inhibition of EGFR in BALB/c nude mouse xenografted with human NCI-H1975 cells harboring EGFR L858R/T790M mutant assessed as decrease in phosphorylated-EGFR level at 15 to 30 mg/kg, po for 18 days by western blot analysis; format: functional, organism-based; details: dose 15-30 mg/kg, time 18.0 day
[9] = target: T1, Tyrosine-protein kinase JAK3 (Homo sapiens) (UniProt P52333); test: Inhibition of JAK3 (unknown origin) at 1000 nM by DiscoverX KINOMEscan assay relative to control; values are per cent of control
T1 sequence (whole entry): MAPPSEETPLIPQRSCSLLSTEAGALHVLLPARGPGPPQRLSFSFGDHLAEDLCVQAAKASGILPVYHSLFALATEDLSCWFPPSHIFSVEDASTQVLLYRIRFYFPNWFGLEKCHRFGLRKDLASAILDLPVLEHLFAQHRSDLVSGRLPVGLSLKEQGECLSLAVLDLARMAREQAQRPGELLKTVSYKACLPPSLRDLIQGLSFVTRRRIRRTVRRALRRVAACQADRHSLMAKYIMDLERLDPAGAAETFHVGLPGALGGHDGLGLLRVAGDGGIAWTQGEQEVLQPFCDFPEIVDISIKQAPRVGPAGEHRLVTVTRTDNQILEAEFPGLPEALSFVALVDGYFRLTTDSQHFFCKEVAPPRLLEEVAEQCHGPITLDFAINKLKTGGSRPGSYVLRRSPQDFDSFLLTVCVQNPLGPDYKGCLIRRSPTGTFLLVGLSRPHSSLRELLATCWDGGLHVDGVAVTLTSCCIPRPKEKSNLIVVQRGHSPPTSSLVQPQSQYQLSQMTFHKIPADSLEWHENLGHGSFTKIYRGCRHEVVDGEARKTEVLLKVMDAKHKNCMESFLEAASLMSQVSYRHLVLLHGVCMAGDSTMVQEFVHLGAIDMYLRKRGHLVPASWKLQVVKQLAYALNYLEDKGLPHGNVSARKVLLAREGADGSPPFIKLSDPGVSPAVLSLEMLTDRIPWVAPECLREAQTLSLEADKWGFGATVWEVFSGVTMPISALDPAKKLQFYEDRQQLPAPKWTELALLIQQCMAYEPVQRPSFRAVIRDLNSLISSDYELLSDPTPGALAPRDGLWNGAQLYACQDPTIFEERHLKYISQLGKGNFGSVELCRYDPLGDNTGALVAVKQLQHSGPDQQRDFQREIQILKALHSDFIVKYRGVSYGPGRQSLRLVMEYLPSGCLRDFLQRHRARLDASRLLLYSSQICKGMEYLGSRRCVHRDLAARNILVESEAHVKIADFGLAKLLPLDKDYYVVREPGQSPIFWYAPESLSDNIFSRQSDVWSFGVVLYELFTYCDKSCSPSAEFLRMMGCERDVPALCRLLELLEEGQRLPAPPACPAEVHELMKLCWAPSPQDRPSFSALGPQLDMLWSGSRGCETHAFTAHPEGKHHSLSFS

[10] = Cmax in Sprague-Dawley rat at 1 mg/kg, iv and measured after 24 hrs by LC-MS/MS analysis; format: ADME, organism-based; design: dose 1 mg/kg, time 24 hrs, route iv; details: in vivo
[11] = Toxicity in BALB/c nude mouse xenografted with human NCI-H1975 cells harboring EGFR L858R/T790M mutant assessed as body weight loss at 15 to 30 mg/kg, po for 18 days; format: organism-based; details: in vivo, 432 h, dose 15-30 mg/kg, time 18 day; in short: as §2
A-431 = test: Antiproliferative activity against human A-431 cells harboring wild type EGFR assessed as inhibition of cell proliferation incubated for 72 hrs by sulforhodamine B colorimetric assay; format: functional, cell-based; details: A-431, 72 h

Chain of Epidermal growth factor receptor (Homo sapiens), P00533 [L858R,T790M] (P00533 whole entry T790M/L858R, looked up): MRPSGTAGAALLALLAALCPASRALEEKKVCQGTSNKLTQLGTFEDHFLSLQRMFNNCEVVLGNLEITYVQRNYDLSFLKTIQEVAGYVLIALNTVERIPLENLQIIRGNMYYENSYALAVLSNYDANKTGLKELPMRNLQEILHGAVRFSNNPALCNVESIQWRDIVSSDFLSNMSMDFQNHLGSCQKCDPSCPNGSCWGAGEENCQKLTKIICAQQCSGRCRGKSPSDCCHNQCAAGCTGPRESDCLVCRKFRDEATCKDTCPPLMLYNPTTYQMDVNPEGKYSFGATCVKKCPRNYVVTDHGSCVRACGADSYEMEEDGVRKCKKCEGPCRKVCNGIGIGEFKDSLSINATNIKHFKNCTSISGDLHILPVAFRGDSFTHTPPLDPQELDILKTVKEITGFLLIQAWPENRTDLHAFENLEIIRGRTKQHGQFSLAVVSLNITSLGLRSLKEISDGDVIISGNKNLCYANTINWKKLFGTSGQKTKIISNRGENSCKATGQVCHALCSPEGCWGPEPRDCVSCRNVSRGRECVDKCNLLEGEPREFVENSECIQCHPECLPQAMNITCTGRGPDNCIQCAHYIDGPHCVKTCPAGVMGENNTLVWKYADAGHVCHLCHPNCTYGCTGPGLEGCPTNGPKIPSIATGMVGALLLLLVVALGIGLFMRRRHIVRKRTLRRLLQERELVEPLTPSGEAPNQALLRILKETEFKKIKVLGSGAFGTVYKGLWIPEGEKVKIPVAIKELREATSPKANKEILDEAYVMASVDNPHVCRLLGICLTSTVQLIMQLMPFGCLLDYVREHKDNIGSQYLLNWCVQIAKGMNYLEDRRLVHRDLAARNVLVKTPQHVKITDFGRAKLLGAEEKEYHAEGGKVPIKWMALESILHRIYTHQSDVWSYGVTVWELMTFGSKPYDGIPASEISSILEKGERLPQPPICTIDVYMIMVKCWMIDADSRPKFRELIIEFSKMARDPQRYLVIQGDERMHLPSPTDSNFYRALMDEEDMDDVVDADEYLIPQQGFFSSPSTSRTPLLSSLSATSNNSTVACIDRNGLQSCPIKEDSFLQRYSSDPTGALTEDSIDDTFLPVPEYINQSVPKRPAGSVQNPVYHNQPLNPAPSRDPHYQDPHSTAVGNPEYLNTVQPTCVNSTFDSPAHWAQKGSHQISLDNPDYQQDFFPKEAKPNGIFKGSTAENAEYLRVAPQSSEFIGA

C=CC(=O)Nc1cc(Nc2ncc(Br)c(Nc3ccc4ccn(C)c4c3)n2)c(OC)cc1N1CCN(C)CC1
half-life [1]: 195 min
Activity [2]: Non-Toxic
IC50 (NCI-H1975 [3]): 184 nM
inhibition (NCI-H1975 [4]): Dose-Dependent Effect
F [5]: 52.3%
Activity [6]: Non-Toxic
inhibition (NCI-H1975 [7]): Dose-Dependent Effect
inhibition [8]: Active
residual activity [9]: < 1%
Cmax [10]: 235 ng/mL
Activity [11]: Non-Toxic
IC50 (A-431): 1690 nM
